Experimental findings from PubChem BioAssay are described below.

One may read the viability as a read-out of living cells in per cent, often relative to untreated cells. By inhibition is commonly meant the change of the read-out against control, counted positive when it falls.

A short description of test [1]: OD615 S. cerevisiae growth inhibition, permissive medium, pilot counter-assay, permissive growth control for S. cerevisiae lifespan shortening project (AID 705;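 active = growth inhibition above 25% in both replicates, a cutoff set 3 SD above the mean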). To be noted: OD615, 24 h, at 10 µM, active compounds read high. A digest of the protocol:
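Material: engineered DeaD yeast; compound dosing: one dose 10 µM, DMSO 0.25% final; measure: yeast growth inhibition indicated by reduced 24 h OD615; detection: OD615 turbidity read; incubation: cells pre-grown 4 h, then 24 h compound exposure, 30 °C humidified; medium: permissive synthetic complete medium with raffinose and galactose carbon sources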

Test [2] in a line: Restrictive medium S. cerevisiae growth inhibition, OD615, pilot screen of yeast lifespan reduction project, restrictive growth control (AID 706;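 active = growth inhibition above a set limit, 3 SD over mean compound inhibition, in both replicates, cut at about 43% in these data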;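 also: modified DeaD lifespan yeast strain shifted to restrictive glucose medium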). Particulars: OD615, 48 h, at 10 µM, active compounds read high. Summed up:
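material = engineered S. cerevisiae DeaD strain | medium = glucose-based CSMM-D restrictive medium | times = 4 h pre-incubation, 48 h exposure at 30 °C | technique = OD615 absorbance reading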

The nature of test [3]: viability gain of MRP-1-high H69AR cells under doxorubicin, pilot screen, MRP-1 activator project, CellTiter-Glo, duplicate (AID 807).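 Also: compound pretreatment 18-22 h then 72 h combined with doxorubicin; 0% = doxorubicin alone and 100% = vehicle without doxorubicin.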 Particulars: H69AR viability with doxorubicin, CellTiter-Glo luminescence; at 10 µM; active compounds read high. In general terms: In ATP-based viability assays light output follows the ATP content of the culture.
The nature of test [4]: growth suppression of beta-catenin knockout HCT116, pilot screen, human colon tumor cells (AID 823;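 active = cell viability at or below a set limit in both duplicate runs, the limit being the all-compound median minus 4 SD, cut at about 23% in these data, passing the limit was not always enough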;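 also: 0% = wells killed by 20 µM Hyamine and 100% = untreated DMSO cell wells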). Particulars: CellTiter-Glo, 60 h, at 10 µM, active compounds read low.
Test [5] is described as follows: growth suppression of PTEN-deleted HCT116, pilot screen, cell-based, HCT116 clonal line, CellTiter-Glo (AID 824;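 active = viability at or below 27.92% in each of two runs, the all-compound median minus 4 SD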;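 also: 0% = 20 µM Hyamine control and 100% = vehicle cell control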). Particulars: 60 h, at 10 µM, active compounds read low.
Test [6] can be described thus: inhibitors of the yeast RAM network, pilot screen, dse1pr::URA3 reporter, 5-FOA selection (AID 869;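 active = inhibition over a set limit, the all-compound mean plus 3 SD, in both replicate runs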;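 also: 0% = DMSO wells with no growth and 100% = 10 µM 1-NA-PP1 with full growth; RAM network block rescues cells from 5-FOA so hits raise OD615 growth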). Particulars: S. cerevisiae dse1pr::URA3 5-FOA growth, OD615, 2 d; at 10 µM; active compounds read high; strain carries analog-sensitive mutant Cbk1 kinase.
The nature of test [7]: RAM signaling pathway blockade in yeast – S. cerevisiae, Pdr1DBD-CYC8 efflux-inhibited sensitized strain, primary screen (AID 1298;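 active = RAM network inhibition above 8.4% in each of two replicates, 3 SD over the compound average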;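 also: 0% = DMSO untreated cells without growth and 100% = 10 µM 1-NA-PP1 full growth; higher means more yeast growth rescued from 5-FOA killing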). To be noted: S. cerevisiae cbk1-as DSE1-URA3 strain, 5-FOA growth OD615, 2 d; at 50 µM; active compounds read high.

Unmarked numbers belong to inactive results. Inconclusive results are not listed. Calls of active or inactive are those of the source.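 The calls were made as follows, unless noted: active = viability increase at or above a cutoff of the median across tested compounds plus 3 SD (cut at about 8.5% in these data, passing the limit was not always enough); inconclusive = some gains above the cutoff, reason not given; inactive = the rest.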

On to `O=C1C2C3C=CC(CO)(O3)C2C(=O)N1c1ccccc1-c1ccccc1` (stereo unspecified), for which the growth inhibition in test [1] is 97.3% (active); in test [2], 100% (active). Besides, the viability increase in test [3] is -4.39%. Further, the viability in test [4] was 93.7%; in test [5] it was 92%. Moreover, the inhibition in test [6] was 0.13%. The RAM network inhibition in test [7] was -1.89%.
As for `Cc1ccccc1Cn1c(CN2CCN(C(=O)c3ccco3)CC2)nc2c1c(=O)n(C)c(=O)n2C`, the growth inhibition was 1.26% in test [1] and -4.52% in test [2]. Moreover, the viability increase in test [3] is -4.75%. The viability in test [4] is 94.1%; in test [5] it was 95.7%. Also, the inhibition in test [6] is 0.335%. Further, the RAM network inhibition in test [7] was 1.2%.
On to `CCOC(=O)c1[nH]c(=O)[nH]c1CSc1nc(C)cc(C)n1`, for which the growth inhibition was -4.23% in test [1] and 7.25% in test [2]. The viability increase in test [3] is -3.65%. The figures for the viability in test [4] and in test [5] were 102% and 96.9%, respectively. Also, in test [6], the inhibition was 0.985%. For the same compound, in test [7], the RAM network inhibition is 5.37%.
On to `c1ccc(COc2nsnc2N2CCOCC2)cc1`, for which the growth inhibition in test [1] was 6.21%; in test [2], 13.8%. Besides, the viability increase in test [3] is -1.67%. In addition, the viability in test [4] is 107%; in test [5], 86.5%. Besides, the inhibition in test [6] is 0.145%. The RAM network inhibition in test [7] was 1.41%.
As for `CCCC(=O)OCCNC(=O)c1cc2ccccc2oc1=O`, the growth inhibition in test [1] is -4.39%; in test [2] it was 2.19%. For the same compound, in test [3], the viability increase is -0.74%. Further, the viability was 102% in test [4] and 90.2% in test [5]. The inhibition in test [6] was 0.64%. Also, in test [7], the RAM network inhibition is 2.41%.
For `COc1ccc(OC)c(C2CC(=O)N3CN(c4ccccc4F)CSC3=C2C#N)c1` (stereo unspecified), the values for the growth inhibition in test [1] and in test [2] were 8.3% and 14.5%, respectively. For the same compound, the viability increase in test [3] is -1.77%. In addition, the viability is 98.3% in test [4] and 101% in test [5]. Further, the inhibition in test [6] was 1.03%. Besides, the RAM network inhibition in test [7] is 8.39%.
Take `CC1CCN(S(=O)(=O)c2ccc(NC(=O)c3cccs3)cc2)CC1`: the growth inhibition is -0.77% in test [1] and 5.38% in test [2]. Also, the viability increase in test [3] was -5.18%. Moreover, the viability in test [4] was 85.5%; in test [5], 75.8%. For the same compound, the inhibition in test [6] is 0.115%. Further, the RAM network inhibition in test [7] was 3.83%.
For `COc1ccc(C)cc1S(=O)(=O)N1CCN(S(=O)(=O)c2cc(C)ccc2OC)C(C)C1` (stereo unspecified), the results for the growth inhibition in test [1] and in test [2] were -8.75% and -8.42%, respectively. In addition, the viability increase in test [3] is -3.35%. The viability is 88.7% in test [4] and 85.6% in test [5]. Also, the inhibition in test [6] is 2.99%. In test [7], the RAM network inhibition is 2.61%.
Regarding `CCOC(=O)C1=C(C)NC2=C(C(=O)CCC2)C1c1cc(OC)ccc1OC` (stereo unspecified), the growth inhibition in test [1] was -10.6%; in test [2], -12.8%. The viability increase in test [3] was -1.47%. Also, the values for the viability in test [4] and in test [5] were 94.1% and 96.3%, respectively. For the same compound, the inhibition in test [6] is 1.73%. Moreover, the RAM network inhibition in test [7] is 7.52%.
As for `COc1ccc(Cl)cc1C(=O)NCC(C)C`, the growth inhibition in test [1] was 6.51%; in test [2], 8.17%. The viability increase in test [3] was -0.38%. Besides, the viability is 95.7% in test [4] and 90.4% in test [5]. Moreover, the inhibition in test [6] was 2.71%. Also, the RAM network inhibition in test [7] was 4.05%.
Regarding `CC1(C)CC2CC(C)(CN2C(=O)C23CCC(C)(C(=O)O2)C3(C)C)C1` (stereo unspecified), the growth inhibition was -6.75% in test [1] and -1.53% in test [2]. Besides, the viability increase in test [3] is -1.13%. Further, the viability in test [4] is 92.5%; in test [5], 91.1%. For the same compound, the inhibition in test [6] was 2.16%. Further, the RAM network inhibition in test [7] is 4%.
Turning to `Cc1oc(-c2ccccc2F)nc1CS(=O)CC(=O)NCc1ccc2c(c1)OCO2` (stereo unspecified), the growth inhibition was -13.9% in test [1] and 2.87% in test [2]. Further, the viability increase in test [3] was -1.41%. Also, the viability was 94.2% in test [4] and 89.3% in test [5]. The inhibition in test [6] is 2%. Moreover, the RAM network inhibition in test [7] was 7.13%.
For the compound `CC(C)COC(=O)C1C2C=CC3(CN(C4CCCC4)C(=O)C13)O2` (stereo unspecified), the growth inhibition in test [1] is -14.1%; in test [2], -0.515%. Besides, in test [3], the viability increase was -1.25%. Further, the viability in test [4] is 107%; in test [5], 92.8%. In addition, the inhibition in test [6] is 2.07%. In test [7], the RAM network inhibition is 2.04%.
`CCCNC(=O)C(Cc1ccccc1)NS(=O)(=O)c1ccc2c(c1)CCC(=O)N2` (stereo unspecified): the results for the growth inhibition in test [1] and in test [2] were -5.35% and -3.94%, respectively. Further, the viability increase in test [3] was 0.26%. Besides, the viability in test [4] was 101%; in test [5] it was 102%. Further, in test [6], the inhibition was 0.755%. In addition, in test [7], the RAM network inhibition was 1.71%.
For the compound `Cc1ccc2oc(=O)c3cc(C(=O)N4CCN(c5ncccn5)CC4)sc3c2c1`, the growth inhibition in test [1] is -7.63%; in test [2] it was -1.9%. Further, the viability increase in test [3] is -3.11%. Also, the results for the viability in test [4] and in test [5] were 107% and 98.1%, respectively. Besides, in test [6], the inhibition was 1.62%. The RAM network inhibition in test [7] is 2.64%.
Turning to `COc1ccc2c(=O)c(N3C(=O)c4ccccc4C3=O)c(C)oc2c1`, the growth inhibition is -11.8% in test [1] and -0.32% in test [2]. In test [3], the viability increase was -1.12%. The viability is 94.2% in test [4] and 92.6% in test [5]. In test [6], the inhibition is -0.25%. Besides, in test [7], the RAM network inhibition was 1.33%.
In the case of `COc1ccc(-c2nc(CSCC(=O)N3CCN(C4CCCCC4)CC3)c(C)o2)cc1OC`, the results for the growth inhibition in test [1] and in test [2] were -5.55% and 7.03%, respectively. Moreover, in test [3], the viability increase was -1.54%. Besides, the viability in test [4] is 87.8%; in test [5] it was 96.3%. For the same compound, the inhibition in test [6] was 1.04%. In addition, the RAM network inhibition in test [7] was 2.38%.
Take `O=C(O)c1cc(S(=O)(=O)Nc2ccc3c(c2)OCCO3)c(Cl)cc1Cl`: the growth inhibition in test [1] was -5.69%; in test [2] it was 3.62%. For the same compound, the viability increase in test [3] is -1.04%. The viability in test [4] was 95.1%; in test [5], 88.4%. Further, in test [6], the inhibition was 2.01%. Also, the RAM network inhibition in test [7] was -0.21%.
